For data set [1], the system named is orthotopic 4T1 breast tumors. Nature of the data set: Tumor treatment study, orthotopic 4T1 breast tumors. In kind it is in vivo, mouse. To be noted: DOX 3 mg/kg + 4 µmol/kg iNGR i.v. every other day.
The subject of data set [2] is 4T1 tumors. To be noted: no penetrating peptide; cited from earlier work.
Data set [3] concerns the target T1, NRP-2 (Homo sapiens, UniProt O60462).
T1 sequence (O60462 21-931): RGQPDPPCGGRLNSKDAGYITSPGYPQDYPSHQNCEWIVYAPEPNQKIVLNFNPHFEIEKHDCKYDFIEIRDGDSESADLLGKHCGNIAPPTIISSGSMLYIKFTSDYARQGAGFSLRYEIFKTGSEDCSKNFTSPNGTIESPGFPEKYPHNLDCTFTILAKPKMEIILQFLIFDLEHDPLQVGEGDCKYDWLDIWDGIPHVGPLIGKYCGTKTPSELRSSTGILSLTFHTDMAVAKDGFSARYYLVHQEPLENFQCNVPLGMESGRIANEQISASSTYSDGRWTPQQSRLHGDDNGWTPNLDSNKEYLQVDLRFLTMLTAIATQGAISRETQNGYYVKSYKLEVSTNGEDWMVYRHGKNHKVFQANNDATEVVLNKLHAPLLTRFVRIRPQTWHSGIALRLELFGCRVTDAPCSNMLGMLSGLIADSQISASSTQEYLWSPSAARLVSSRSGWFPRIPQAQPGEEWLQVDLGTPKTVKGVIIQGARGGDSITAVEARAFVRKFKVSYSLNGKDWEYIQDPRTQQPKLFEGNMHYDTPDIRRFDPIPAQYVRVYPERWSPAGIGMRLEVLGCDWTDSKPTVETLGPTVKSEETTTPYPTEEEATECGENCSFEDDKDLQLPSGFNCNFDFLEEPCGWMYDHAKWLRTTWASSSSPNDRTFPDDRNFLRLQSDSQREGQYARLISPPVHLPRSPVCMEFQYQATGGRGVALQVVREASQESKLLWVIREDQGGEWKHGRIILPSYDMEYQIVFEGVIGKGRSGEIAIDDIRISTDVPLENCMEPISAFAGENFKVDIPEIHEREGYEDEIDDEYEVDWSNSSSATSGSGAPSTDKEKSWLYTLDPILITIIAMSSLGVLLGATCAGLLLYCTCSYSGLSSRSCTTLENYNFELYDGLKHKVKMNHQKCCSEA
Nature of the data set: Dose-dependent binding of phage to purified NRP-2. To be noted: phage-displayed peptide, Fig. 1F; for Phage binding to immobilized NRP-2: anti-T7 phage antibody / HRP detection. The method, boiled down:
(§1)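 Peptide-displaying T7 phage was added over a range of phage amounts to purified NRP-1 or NRP-2 protein. Bound phage was detected with a rabbit anti-T7 phage antibody followed by an HRP-labeled goat anti-rabbit secondary antibody.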

For data set [4], the target named is NRP-1 (Homo sapiens, UniProt O14786). Put plainly: Dose-dependent binding of phage to purified NRP-1. To be noted: phage-displayed peptide, Fig. 1E; for Phage binding to immobilized NRP-1: anti-T7 phage antibody / HRP detection. The method, boiled down:
as §1

In data set [5] the test system is tumors. To be noted: cited from earlier work.
Data set [6] has as its system HUVECs. Nature of the data set: Mass spectrometry of peptide inside HUVECs after incubation with FAM-peptide. In kind it is cell-based, human. To be noted: Fig. S4.

NRP-1, sequence (O14786 22-923): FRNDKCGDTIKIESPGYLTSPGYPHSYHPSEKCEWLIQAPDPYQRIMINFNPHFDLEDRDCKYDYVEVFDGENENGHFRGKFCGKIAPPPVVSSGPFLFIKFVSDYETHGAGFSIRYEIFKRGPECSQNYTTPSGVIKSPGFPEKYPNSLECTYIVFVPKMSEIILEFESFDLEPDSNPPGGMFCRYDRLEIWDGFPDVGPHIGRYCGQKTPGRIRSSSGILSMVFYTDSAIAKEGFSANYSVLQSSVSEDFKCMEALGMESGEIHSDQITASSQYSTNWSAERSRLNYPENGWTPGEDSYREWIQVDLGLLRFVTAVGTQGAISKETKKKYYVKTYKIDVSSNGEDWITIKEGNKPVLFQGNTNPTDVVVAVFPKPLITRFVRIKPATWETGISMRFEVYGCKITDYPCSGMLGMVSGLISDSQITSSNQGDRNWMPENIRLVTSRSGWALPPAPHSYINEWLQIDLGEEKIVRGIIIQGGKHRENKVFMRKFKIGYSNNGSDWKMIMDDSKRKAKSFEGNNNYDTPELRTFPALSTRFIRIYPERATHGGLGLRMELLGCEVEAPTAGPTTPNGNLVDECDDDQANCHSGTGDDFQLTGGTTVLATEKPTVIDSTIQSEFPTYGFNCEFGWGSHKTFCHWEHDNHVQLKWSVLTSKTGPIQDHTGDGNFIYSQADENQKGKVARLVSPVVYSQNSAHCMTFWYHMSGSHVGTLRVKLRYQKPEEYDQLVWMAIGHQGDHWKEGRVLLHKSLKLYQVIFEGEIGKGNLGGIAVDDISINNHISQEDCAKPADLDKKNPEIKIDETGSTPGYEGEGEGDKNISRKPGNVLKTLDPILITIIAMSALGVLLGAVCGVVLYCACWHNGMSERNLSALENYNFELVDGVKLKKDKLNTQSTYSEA

As for `COc1cccc2c1C(=O)c1c(O)c3c(c(O)c1C2=O)C[C@@](O)(C(=O)CO)C[C@@H]3O[C@H]1C[C@H](N)[C@H](O)[C@H](C)O1` [Doxorubicin, doxorubicin], the “Efficacy of doxorubicin given together with iNGR” value in data set [1] was “significantly more efficacious than the drug alone”.

On to CGKRK, for which the “Tumor homing and extravasation of NWs coated with the peptide” value in data set [2] was “brings the NWs to tumor vessels, but does not trigger extravasation”.

Turning to CRNGR [iNGRt], in data set [3], the “Phage binding to immobilized NRP-2” value is on record as “bound to the NRPs” and the “Affinity for NRP-2 compared with iRGDt” value is “higher affinity”. In data set [4], the “Phage binding to immobilized NRP-1” value is recorded as “bound to the NRPs” and the “Affinity for NRP-1 compared with iRGDt” value is reported as “higher affinity”.

Regarding CGNKRTRGC [LyP-1], the Tumor penetration result in data set [5] is reported as “penetrates into tumors through the CendR/NRP mechanism”.

Take FAM-CNGRC: in data set [6], the “Peptide present inside HUVECs after incubation with FAM-peptide” value is given as “did not penetrate into the cells”.

Consider CRGDK [iRGDt], for which the “Phage binding to immobilized NRP-2” value in data set [3] is “bound to the NRPs”. Further, the “Phage binding to immobilized NRP-1” value in data set [4] was “bound to the NRPs”.

These data come from PMC3548935 (Cancer research, 2012).
